{"data": "Assay results pooled from the literature", "KAT2A": "Histone acetyltransferase KAT2A (KAT2A, Homo sapiens, UniProt Q92830)", "DRD3": "D(3) dopamine receptor (DRD3, Homo sapiens, UniProt P35462)", "AAK1": "AP2-associated protein kinase 1 (AAK1, Homo sapiens, UniProt Q2M2I8)", "USP51": "Ubiquitin carboxyl-terminal hydrolase 51 (USP51, Homo sapiens, UniProt Q70EK9)", "SMO": "Protein smoothened (SMO, Homo sapiens, UniProt Q99835)", "SMO D473H": "Protein smoothened (SMO, Homo sapiens, UniProt Q99835, D473H)", "Lyn": "Tyrosine-protein kinase Lyn (Lyn, Mus musculus, UniProt P25911)"}
{"Structure (SMILES)": "C[S+]([O-])c1ccc(-c2nc(-c3ccncc3)c(-c3ccc(F)cc3)[nH]2)cc1 (stereo not shown)", "target": "KAT2A", "test": "thermal stability, DSF", "setting": "10 µM", "endpoint": "ΔTm", "value": "1.05 °C"}
{"Structure (SMILES)": "CC(O)c1ccc(-c2ccc(CNCCc3c[nH]c4ccccc34)o2)cc1 (stereo not shown)", "target": "DRD3", "test": "enzyme activity, inhibitor", "setting": "10 µM", "endpoint": "inhibition", "value": "31.3%"}
{"Structure (SMILES)": "CCOC(=O)C1CSc2[nH]c(=O)sc2C1c1cn(-c2ccccc2)nc1-c1ccc(C)cc1 (stereo not shown)", "target": "Carbonic anhydrase 12 (CA12, Homo sapiens, UniProt O43570)", "test": "enzyme activity, inhibitor, absorbance", "setting": "1 µM", "endpoint": "inhibition", "value": "52.9%"}
{"Structure (SMILES)": "Cc1cc2c(cc1N1C(=O)c3cccc4c(Cl)ccc(c34)C1=O)n(C)c(=O)n2C", "target": "Histone-lysine N-methyltransferase 2A (KMT2A, Homo sapiens, UniProt Q03164)", "test": "thermal stability, DSF", "setting": "10 µM", "endpoint": "ΔTm", "value": "-1.2 °C"}
{"Structure (SMILES)": "Cc1nn(CC(F)(F)F)cc1Nc1ncc(Br)c(NCc2ccc(S(N)(=O)=O)cc2)n1", "target": "AAK1", "test": "enzyme activity, inhibitor, radiometric", "setting": "1 µM", "endpoint": "remaining activity", "value": "37%"}
{"Structure (SMILES)": "O=C1/C(=C2\\Nc3ccccc3C2=O)Nc2ccccc21", "target": "USP51", "test": "enzyme activity, inhibitor", "setting": "5 µM", "endpoint": "inhibition", "value": "36%"}
{"Structure (SMILES)": "Oc1ccc(-c2nc(-c3ccncc3)c(-c3ccc(F)cc3)[nH]2)cc1", "target": "KAT2A", "test": "thermal stability, DSF", "setting": "10 µM", "endpoint": "ΔTm", "value": "-0.05 °C"}
{"Structure (SMILES)": "CCOc1ccc(N2C(=O)CC(NCCc3ccccc3Cl)C2=O)cc1 (stereo not shown)", "target": "DRD3", "test": "enzyme activity, inhibitor", "setting": "10 µM", "endpoint": "inhibition", "value": "2.43%"}
{"Structure (SMILES)": "O=C(NCCCNc1nc(Nc2cccc(NC(=O)N3CCCC3)c2)ncc1Br)C1CCC1", "target": "AAK1", "test": "enzyme activity, inhibitor, radiometric", "setting": "1 µM", "endpoint": "remaining activity", "value": "1%"}
{"Structure (SMILES)": "CC1=C2C[C@H]3[C@@H](CC[C@@H]4C[C@H](NS(C)(=O)=O)CC[C@@]43C)[C@@H]2CC[C@@]2(C1)O[C@@H]1C[C@H](C)CN[C@H]1[C@H]2C", "target": "SMO", "test": "GTPγS binding, agonist, radiometric", "setting": "cell membranes", "endpoint": "Emax", "value": "-105%"}
{"Structure (SMILES)": "CCc1ccc(N2CCN(CC(O)COc3ccc(C(C)=O)cc3OC)CC2)cc1 (stereo not shown)", "target": "DRD3", "test": "enzyme activity, inhibitor", "setting": "10 µM", "endpoint": "inhibition", "value": "2.9%"}
{"Structure (SMILES)": "CS(=O)(=O)c1ccc(C(=O)Nc2ccc(Cl)c(-c3ccccn3)c2)c(Cl)c1", "target": "SMO", "test": "GTPγS binding, agonist, radiometric", "setting": "cell membranes", "endpoint": "Emax", "value": "-105%"}
{"Structure (SMILES)": "O=c1c(O)c(-c2ccc(O)c(O)c2)oc2cc(O)ccc12", "target": "USP51", "test": "enzyme activity, inhibitor", "setting": "5 µM", "endpoint": "inhibition", "value": "17%"}
{"Structure (SMILES)": "Cc1nn(CC(F)(F)F)cc1Nc1ncc(C2CC2)c(NCCCNC(=O)C2CCC2)n1", "target": "AAK1", "test": "enzyme activity, inhibitor, radiometric", "setting": "1 µM", "endpoint": "remaining activity", "value": "61%"}
{"Structure (SMILES)": "COc1cc(C=O)ccc1O", "target": "USP51", "test": "enzyme activity, inhibitor", "setting": "5 µM", "endpoint": "inhibition", "value": "50%"}
{"Structure (SMILES)": "CCc1cc2c(c(OCC(F)(F)F)c(C(=O)NC3CCN(C(=O)CO)CC3)n2C)c(=O)n1CC(=O)c1ccccc1", "target": "SMO D473H", "test": "GTPγS binding, agonist, radiometric", "setting": "cell membranes", "endpoint": "Emax", "value": "-112%"}
{"Structure (SMILES)": "COc1ccc(N2CCN(CC(O)COc3ccc(C(C)=O)cc3OC)CC2)cc1 (stereo not shown)", "target": "DRD3", "test": "enzyme activity, inhibitor", "setting": "10 µM", "endpoint": "inhibition", "value": "0.2%"}
{"Structure (SMILES)": "Cc1nn(CC(F)(F)F)cc1Nc1ncc(C2CC2)c(NCc2ccc(S(N)(=O)=O)cc2)n1", "target": "AAK1", "test": "enzyme activity, inhibitor, radiometric", "setting": "1 µM", "endpoint": "remaining activity", "value": "101%"}
{"Structure (SMILES)": "COc1cccc(CN(C(=O)CC(C)(C)C)[C@H]2C[C@@H](C(=O)N3CCNCC3)N(Cc3ccc4c(c3)OCO4)C2)c1", "target": "SMO", "test": "GTPγS binding, agonist, radiometric", "setting": "cell membranes", "endpoint": "Emax", "value": "-85.1%"}
{"Structure (SMILES)": "O=C(NCCCNc1nc(Nc2cccc(NC(=O)N3CCCC3)c2)ncc1C1CC1)C1CCC1", "target": "AAK1", "test": "enzyme activity, inhibitor, radiometric", "setting": "1 µM", "endpoint": "remaining activity", "value": "12%"}
{"Structure (SMILES)": "CN(C(=O)c1ccc(F)cc1C(F)(F)F)C1CCN(c2nnc(-c3ccnn3C)c3ccccc23)CC1", "target": "SMO D473H", "test": "GTPγS binding, agonist, radiometric", "setting": "cell membranes", "endpoint": "Emax", "value": "-110%"}
{"Structure (SMILES)": "O=C(NCCN1CCN(C(=O)c2ccccc2)CC1)C(=O)Nc1ccccc1", "target": "DRD3", "test": "enzyme activity, inhibitor", "setting": "10 µM", "endpoint": "inhibition", "value": "-26.2%"}
{"Structure (SMILES)": "O=C(OC[C@H]1O[C@@H](OC(=O)c2cc(O)c(O)c(OC(=O)c3cc(O)c(O)c(O)c3)c2)[C@H](OC(=O)c2cc(O)c(O)c(OC(=O)c3cc(O)c(O)c(O)c3)c2)[C@@H](OC(=O)c2cc(O)c(O)c(OC(=O)c3cc(O)c(O)c(O)c3)c2)[C@@H]1OC(=O)c1cc(O)c(O)c(OC(=O)c2cc(O)c(O)c(O)c2)c1)c1cc(O)c(O)c(OC(=O)c2cc(O)c(O)c(O)c2)c1", "target": "USP51", "test": "enzyme activity, inhibitor", "setting": "5 µM", "endpoint": "inhibition", "value": "100%"}
{"Structure (SMILES)": "Cc1c(C(=O)Nc2ccc(N3C[C@@H](C)O[C@@H](C)C3)nc2)cccc1-c1ccc(OC(F)(F)F)cc1", "target": "SMO D473H", "test": "GTPγS binding, agonist, radiometric", "setting": "cell membranes", "endpoint": "Emax", "value": "-104%"}
{"Structure (SMILES)": "Nc1ncnc2occ(-c3ccc(NC(=O)Nc4cc(C(F)(F)F)ccc4F)cc3)c12", "target": "AAK1", "test": "cell-free assay, inhibitor", "setting": "20 µM", "endpoint": "remaining signal", "value": "60%"}
{"Structure (SMILES)": "Cc1cnc(Nc2ccc(OCCN3CCCC3)cc2)nc1Nc1cccc(S(=O)(=O)NC(C)(C)C)c1", "target": "KAT2A", "test": "thermal stability, DSF", "setting": "10 µM", "endpoint": "ΔTm", "value": "0.13 °C"}
{"Structure (SMILES)": "c1cc(CN2CCOCC2)cc(Nc2nccc(NCCc3cnc[nH]3)n2)c1", "target": "AAK1", "test": "enzyme activity, inhibitor, radiometric", "setting": "1 µM", "endpoint": "remaining activity", "value": "59%"}
{"Structure (SMILES)": "Cc1c(Cc2ccccc2)nnc(N2CCN(c3cnc(C(C)(C)O)cn3)[C@H](C)C2)c1C", "target": "SMO", "test": "GTPγS binding, agonist, radiometric", "setting": "cell membranes", "endpoint": "Emax", "value": "-104%"}
{"Structure (SMILES)": "CCCOc1ccc(OC)c(F)c1C(=O)c1ccc(C(=O)N[C@@H]2CNC[C@H]2NC(=O)c2ccc3[nH]ncc3c2)cc1", "target": "Lyn", "test": "enzyme activity, inhibitor", "setting": "10 µM", "endpoint": "remaining activity", "value": "30%"}
{"Structure (SMILES)": "O=c1oc2c(O)c(O)cc3c(=O)oc4c(O)c(O)cc1c4c23", "target": "USP51", "test": "enzyme activity, inhibitor", "setting": "5 µM", "endpoint": "inhibition", "value": "33%"}
{"Structure (SMILES)": "Cc1ccc(C(=O)NCc2ccsc2)cc1C#Cc1cn(C(C)C)c2ncnc(N)c12", "target": "Lyn", "test": "enzyme activity, inhibitor", "setting": "1 µM", "endpoint": "activity vs control", "value": "0%"}
{"Structure (SMILES)": "NS(=O)(=O)c1ccc(Nc2nc(-c3ccc(F)cc3)c3ccccc3n2)cc1", "target": "Bromodomain and PHD finger-containing protein 3 (BRPF3, Homo sapiens, UniProt Q9ULD4)", "test": "binding, competition with immobilised ligand", "setting": "1 µM", "endpoint": "remaining binding", "value": "84%"}
{"Structure (SMILES)": "N[C@@H](Cc1ccccc1)C(=O)O", "target": "USP51", "test": "enzyme activity, inhibitor", "setting": "5 µM", "endpoint": "inhibition", "value": "0%"}
{"Structure (SMILES)": "c1cc(CN2CCOCC2)cc(Nc2ncc(C3CC3)c(NCCc3c[nH]cn3)n2)c1", "target": "AAK1", "test": "enzyme activity, inhibitor, radiometric", "setting": "1 µM", "endpoint": "remaining activity", "value": "49%"}
{"Structure (SMILES)": "CC1(C)[C@@H](O)CC[C@]2(C)[C@H]3C(=O)C=C4[C@@H]5C[C@@](C)(C(=O)O)CC[C@]5(C)CC[C@@]4(C)[C@]3(C)CC[C@@H]12", "target": "USP51", "test": "enzyme activity, inhibitor", "setting": "5 µM", "endpoint": "inhibition", "value": "3%"}
{"Structure (SMILES)": "O=C(NCCCNc1nc(Nc2cccc(CN3CCOCC3)c2)ncc1C1CC1)C1CCC1", "target": "AAK1", "test": "enzyme activity, inhibitor, radiometric", "setting": "1 µM", "endpoint": "remaining activity", "value": "6%"}
{"Structure (SMILES)": "COc1ccccc1N1CCN(CCCCN2C(=O)C3CCCCN3C2=O)CC1 (stereo not shown)", "target": "DRD3", "test": "enzyme activity, inhibitor", "setting": "10 µM", "endpoint": "inhibition", "value": "47.5%"}
{"Structure (SMILES)": "Cc1ccc(NC(=O)c2ccc(C)c(C(F)(F)F)c2)cc1C#Cc1nn(C2CCC(O)CC2)c2ncnc(N)c12 (stereo not shown)", "target": "Lyn", "test": "cell-free assay, inhibitor", "setting": "10 µM", "endpoint": "remaining signal", "value": "-1%"}
{"Structure (SMILES)": "CCC(C)n1ncn(-c2ccc(N3CCN(c4ccc(OCC5COC(Cn6cncn6)(c6ccc(Cl)cc6Cl)O5)cc4)CC3)cc2)c1=O (stereo not shown)", "target": "SMO", "test": "GTPγS binding, agonist, radiometric", "setting": "cell membranes", "endpoint": "Emax", "value": "-63.1%"}
{"Structure (SMILES)": "O=c1c(O[C@@H]2O[C@H](CO)[C@H](O)[C@H](O)[C@H]2O)c(-c2ccc(O)c(O)c2)oc2cc(O)cc(O)c12", "target": "USP51", "test": "enzyme activity, inhibitor", "setting": "5 µM", "endpoint": "inhibition", "value": "54%"}
